Experimental findings from ChEMBL document CHEMBL1154049, “A versatile photoactivatable probe designed to label the diphosphate binding site of farnesyl diphosphate utilizing enzymes” (Bioorg Med Chem, 2009) are described below.

Assay [1] has as its target T1, Protein farnesyltransferase/geranylgeranyltransferase type-1 subunit alpha (Saccharomyces cerevisiae S288c, UniProt P29703).
T1 sequence (P29703 whole entry): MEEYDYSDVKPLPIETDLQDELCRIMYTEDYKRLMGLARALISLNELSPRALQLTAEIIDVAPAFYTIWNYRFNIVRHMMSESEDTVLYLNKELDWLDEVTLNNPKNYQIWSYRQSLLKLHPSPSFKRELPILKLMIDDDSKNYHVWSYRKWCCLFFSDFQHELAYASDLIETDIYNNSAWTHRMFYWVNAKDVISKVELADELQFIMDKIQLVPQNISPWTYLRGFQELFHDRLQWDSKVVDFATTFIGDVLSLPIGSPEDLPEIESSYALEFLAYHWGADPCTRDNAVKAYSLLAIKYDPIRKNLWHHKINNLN
Briefly: Inhibition of Saccharomyces cerevisiae protein farnesyltransferase assessed as farnesylation of N-dansyl-GCVIA. The essentials:
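Purified ScPFTase at 5.0 nM; continuous fluorescence assay following dansyl fluorescence rise as N-dansyl-GCVIA (2.4 µM) is prenylated. For IC50, FPP fixed at 2.4 µM, inhibitor 0–20 µM, duplicates, direct fit of rate vs inhibitor concentration. For KI, 4×6 grid of duplicates with FPP at 1, 2, 5, 7.0 µM and inhibitor 0–2 µM; initial velocities, Eadie-Hofstee plot.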

The subject of assay [2] is Nostoc. The assay is described as follows: Inhibition of Nostoc PCC 7120 sesquiterpene synthase in presence of farnesyl diphosphate. The essentials: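 Purified cyclase (10 µg) in 200 µL 10 mM Tris·HCl pH 8.0, 10 mM MgCl2, 1.0 mM 2-mercaptoethanol with probe and/or FPP (50, 100 or 200 µM), sealed vial, 18 h at 25 °C; headspace sampled 10 min by SPME, GC/MS analysis of sesquiterpene product.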

Assay [3] addresses T2, Protein farnesyltransferase/geranylgeranyltransferase type-1 subunit alpha (Saccharomyces cerevisiae S288c) (UniProt P29703).
T2 sequence (whole entry): T1 sequence (P29703 whole entry)
The assay is described as follows: Activity at Saccharomyces cerevisiae protein farnesyltransferase upto 200 uM by continuous fluorescence assay. The method, boiled down: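 Purified yeast PFTase; continuous fluorescence read-out of dansyl signal increase on prenylation of N-dansyl-GCVIA acceptor, with analogue replacing FPP at up to 200 µM.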

Assay [4] deals with T2, Protein farnesyltransferase/geranylgeranyltransferase type-1 subunit alpha (Saccharomyces cerevisiae S288c). Briefly: Binding affinity to Saccharomyces cerevisiae protein farnesyltransferase assessed as enzyme beta subunit photolabeling at 29 uM by SDS-PAGE based phosphor imaging analysis. Conditions: tested as the 32P-labelled form. The method, boiled down:
(§1)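 Purified enzyme (50 µg/mL) in 52 mM Tris·HCl pH 7.0, 5.8 mM DTT, 12 mM MgCl2, 12 µM ZnCl2, 25 mM NH4HCO3 with [32P]probe 29 µM; irradiated 350 nm, 6 h, 4 °C; protection runs add FPP 100 µM final. SDS loading buffer, 70 °C 20 min, 12% Tris-Tricine SDS-PAGE, Coomassie stain, phosphorimaging.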

The target is the same in assay [5]. The assay is described as follows: Binding affinity to Saccharomyces cerevisiae protein farnesyltransferase assessed as enzyme alpha subunit photolabeling at 29 uM by SDS-PAGE based phosphor imaging analysis. The conditions noted are these: tested as the 32P-labelled form. The essentials: as §1
For assay [6] the target is unchanged. Briefly: Binding affinity to Saccharomyces cerevisiae protein farnesyltransferase assessed as photolabeling at 29 uM by SDS-PAGE based phosphor imaging analysis in presence of excess farnesyl diphosphate. Conditions: tested as the 32P-labelled form. The essentials: as §1
Assay [7] has the same target. Briefly: Binding affinity to Saccharomyces cerevisiae protein farnesyltransferase assessed as photolabeling at 29 uM by SDS-PAGE based phosphor imaging analysis in absence of UV irradiation. The conditions noted are these: tested as the 32P-labelled form.
The target of assay [8] is T3, Farnesyl diphosphate synthase (Escherichia coli K-12) (UniProt P22939).
T3 sequence (whole entry): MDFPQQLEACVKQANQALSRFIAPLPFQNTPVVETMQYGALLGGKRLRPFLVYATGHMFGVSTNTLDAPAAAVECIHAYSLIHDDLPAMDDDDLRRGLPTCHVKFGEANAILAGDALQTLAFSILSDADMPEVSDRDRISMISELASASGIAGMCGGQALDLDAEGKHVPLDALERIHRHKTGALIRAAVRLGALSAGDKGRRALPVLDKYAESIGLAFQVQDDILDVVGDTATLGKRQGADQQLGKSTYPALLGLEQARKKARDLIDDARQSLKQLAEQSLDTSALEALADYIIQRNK
Briefly: Binding affinity to Escherichia coli farnesyl diphosphate synthase assessed as photolabeling at 29 uM by SDS-PAGE based phosphor imaging analysis. Conditions: tested as the 32P-labelled form. The essentials: as §1

In assay [9] the target is T3, Farnesyl diphosphate synthase (Escherichia coli K-12). Briefly: Binding affinity to Escherichia coli farnesyl diphosphate synthase assessed as photolabeling at 29 uM by SDS-PAGE based phosphor imaging analysis in presence of excess farnesyl diphosphate. The conditions noted are these: tested as the 32P-labelled form. The method, boiled down: as §1
The target is the same in assay [10]. Briefly: Binding affinity to Escherichia coli farnesyl diphosphate synthase assessed as photolabeling at 29 uM by SDS-PAGE based phosphor imaging analysis in absence of UV irradiation. The conditions noted are these: tested as the 32P-labelled form.
In assay [11] the test system is Drosophila melanogaster. Briefly: Binding affinity to Drosophila melanogaster farnesyl diphosphate synthase assessed as photolabeling at 29 uM by SDS-PAGE based phosphor imaging analysis. The conditions noted are these: tested as the 32P-labelled form. The essentials:
as §1

The test system of assay [12] is Drosophila melanogaster. Briefly: Binding affinity to Drosophila melanogaster farnesyl diphosphate synthase assessed as photolabeling at 29 uM by SDS-PAGE based phosphor imaging analysis in absence of UV irradiation. Conditions: tested as the 32P-labelled form.
In assay [13] the test system is Drosophila melanogaster. Briefly: Binding affinity to Drosophila melanogaster farnesyl diphosphate synthase assessed as photolabeling at 29 uM by SDS-PAGE based phosphor imaging analysis in presence of excess farnesyl diphosphate. The conditions noted are these: tested as the 32P-labelled form. The essentials:
as §1

In assay [14] the test system is Nostoc. The assay is described as follows: Binding affinity to Nostoc PCC 7120 sesquiterpene synthase assessed as photolabeling at 29 uM by SDS-PAGE based phosphor imaging analysis. Conditions: tested as the 32P-labelled form. The method, boiled down: as §1
Assay [15] has as its system Nostoc. Briefly: Binding affinity to Nostoc PCC 7120 sesquiterpene synthase assessed as photolabeling at 29 uM by SDS-PAGE based phosphor imaging analysis in presence of excess farnesyl diphosphate. The conditions noted are these: tested as the 32P-labelled form. The essentials:
as §1

Assay [16] deals with Nostoc. The assay is described as follows: Substrate activity at Nostoc PCC 7120 sesquiterpene synthase in absence of farnesyl diphosphate. The conditions noted are these: tested as the 32P-labelled form.

Calls of active or inactive are those of the source. The calls are words filed in the database; no cut-off is given here.

Regarding `CC(C)=CCC/C(C)=C/CC/C(C)=C/COP(=O)(O)OP(=O)(O)Cc1ccc(C(=O)c2ccccc2)cc1`, the IC50 in assay [1] is 3 µM. Moreover, the Ki in assay [1] was 480 nM. Besides, the inhibition result with Nostoc [2] is “inactive”. The outcome in assay [3], in assay [5], in [6], in assay [7], in [9] and in [10] was inactive. The result in the assay on Drosophila melanogaster [12], in the assay with Drosophila melanogaster [13] and in the assay on Nostoc [15] was inactive. Further, the outcome (in assay [4]; in [8]; with Nostoc [14]; with Nostoc [16]) was Active. In the assay with Drosophila melanogaster [11], the Activity was 46%.

With `CC(C)=CCC/C(C)=C/CC/C(C)=C/COP(=O)(O)OP(=O)(O)Cc1cccc(C(=O)c2ccccc2)c1`, the IC50 in assay [1] turned out to be 5.8 µM. In addition, the outcome in [3], in [5], in [6] and in assay [7] was inactive. Moreover, the outcome in [4] was Active.

`C/C(=C\COP(=O)(O)OP(=O)(O)O)COCc1cccc(C(=O)c2ccccc2)c1`: in [1], the IC50 was determined as 3.4 µM and the Ki was 610 nM.

With `C/C(=C\COP(=O)(O)OP(=O)(O)O)CC/C=C(\C)COC(=O)[C-]([N+]#N)C(F)(F)F`, in assay [1], the IC50 came to 0.72 µM and the Ki was determined as 200 nM.

In general, IC50 refers to the concentration that inhibits the measured activity by half. As a reminder, the Ki is a measure of affinity in units of concentration, obtained from inhibition or displacement.
